Measurements published in ChEMBL document CHEMBL1146569, “The pterocellins, novel bioactive alkaloids from the marine bryozoan Pterocella vesiculosa” (J Nat Prod, 2003).

What was measured:
K562 = experiment: Growth inhibition of human K562 cells; format: functional
SK-MEL-28 = experiment: Growth inhibition of human SK-MEL-28 cells; format: functional; settings: for CC50: read-out: LC50 (the source's name)
Malme-3M = experiment: Growth inhibition of human MALME-3M cells; format: functional; settings: for CC50: read-out: LC50 (the source's name)
MDA-MB-435 = experiment: Growth inhibition of human MDA-MB-435 cells; format: functional; settings: for CC50: read-out: LC50 (the source's name)
SF-295 = experiment: Growth inhibition of human SF295 cells; format: functional
OVCAR-3 = experiment: Growth inhibition of human OVCAR-3 cells; format: functional; settings: for CC50: read-out: LC50 (the source's name)
CAKI-1 = experiment: Growth inhibition of human Caki1 cells; format: functional; settings: for CC50: read-out: LC50 (the source's name)
SF-268 = experiment: Growth inhibition of human SF268 cells; format: functional
NCI-H322M = experiment: Growth inhibition of human NCI-H322M cells; format: functional
SK-MEL-5 = experiment: Growth inhibition of human SK-MEL-5 cells; format: functional; settings: for CC50: read-out: LC50 (the source's name)
IGROV-1 = experiment: Growth inhibition of human IGROV1 cells; format: functional; settings: for CC50: read-out: LC50 (the source's name)
SR = experiment: Growth inhibition of human SR cells; format: functional; settings: for CC50: read-out: LC50 (the source's name)
NCI-H460 = experiment: Growth inhibition of human NCI-H460 cells; format: functional
PC-3 = experiment: Growth inhibition of human PC3 cells; format: functional
NCI-H226 = experiment: Growth inhibition of human NCI-H226 cells; format: functional; settings: for CC50: read-out: LC50 (the source's name)
[1] = Growth inhibition of human […] cells; format: functional; settings: for CC50: read-out: LC50 (the source's name)
SW-620 = experiment: Growth inhibition of human SW620 cells; format: functional
HCT-15 = experiment: Growth inhibition of human HCT15 cells; format: functional; settings: for CC50: read-out: LC50 (the source's name)
[2] = Growth inhibition of human Hs 578T cells; format: functional; settings: for CC50: read-out: LC50 (the source's name)
[3] = Cytotoxicity against african green monkey BSC1 cells at 40 ug/disk; format: cell-based; settings: chlorocebus aethiops, bsc-1
Outline: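 BSC-1 cells (ATCC CCL 26), a line derived from African green monkey kidney, are the host cells of the combined antiviral/cytotoxicity assay. Cytotoxicity is scored on these cells within that assay.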

## COc1cn2c(cc1=O)C(=O)c1ccnc(CC(C)C)c1-2 [PTEROCELLIN A]
K562
  GI50: 3000 nM
  LC50 (concentration killing 50% of cells): > 100000 nM
  TGI: > 100000 nM
SK-MEL-28
  GI50: 1900 nM
  TGI: 4200 nM
  CC50: 9300 nM
Malme-3M
  GI50: 100 nM
  TGI: 300 nM
  CC50: 800 nM
MDA-MB-435
  GI50: 200 nM
  TGI: 300 nM
  CC50: 600 nM
SF-295
  GI50: 1300 nM
  LC50 (concentration killing 50% of starting cells): 5200 nM
  TGI: 2600 nM
OVCAR-3
  GI50: 1500 nM
  TGI: 4600 nM
  CC50: 19300 nM
CAKI-1
  GI50: 2100 nM
  TGI: 4600 nM
  CC50: 11100 nM
SF-268
  GI50: 2100 nM
  LC50 (concentration killing 50% of cells): 26700 nM
  TGI: 6700 nM
NCI-H322M
  GI50: 1600 nM
  LC50 (concentration killing 50% of cells): 5600 nM
  TGI: 3000 nM
SK-MEL-5
  GI50: 200 nM
  TGI: 300 nM
  CC50: 600 nM
IGROV-1
  GI50: 2100 nM
  TGI: 5400 nM
  CC50: 18400 nM
SR
  GI50: 2000 nM
  TGI: > 100000 nM
  CC50: > 100000 nM
NCI-H460
  GI50: 800 nM
  LC50 (concentration causing 50% cell kill): 7100 nM
  TGI: 2600 nM
PC-3
  GI50: 2900 nM
  LC50 (concentration killing 50% of cells): 45100 nM
  TGI: 8400 nM
NCI-H226
  GI50: 1700 nM
  TGI: 3500 nM
  CC50: 7400 nM
[1]
  GI50: 1700 nM
  TGI: 4200 nM
  CC50: > 100000 nM
SW-620
  GI50: 1500 nM
  LC50 (concentration killing 50% of cells): 6200 nM
  TGI: 3100 nM
HCT-15
  GI50: 1600 nM
  TGI: 4200 nM
  CC50: 17300 nM
[2]
  GI50: 6300 nM
  TGI: > 100000 nM
  CC50: > 100000 nM
[3]
  Activity: Toxic

## COc1cn2c(cc1=O)C(=O)c1ccnc(Cc3ccccc3)c1-2 [PTEROCELLIN B]
K562
  GI50: 1200 nM
  LC50 (concentration killing 50% of cells): 4900 nM
  TGI: 2400 nM
SK-MEL-28
  GI50: 1000 nM
  TGI: 2600 nM
  CC50: 6700 nM
Malme-3M
  GI50: 30 nM
  TGI: 100 nM
  CC50: 300 nM
MDA-MB-435
  GI50: 200 nM
  TGI: 300 nM
  CC50: 600 nM
SF-295
  GI50: 300 nM
  LC50 (concentration killing 50% of starting cells): 4000 nM
  TGI: 1600 nM
OVCAR-3
  GI50: 200 nM
  TGI: 600 nM
  CC50: 3200 nM
CAKI-1
  GI50: 1500 nM
  TGI: 3300 nM
  CC50: 7400 nM
SF-268
  GI50: 1700 nM
  LC50 (concentration killing 50% of cells): 21500 nM
  TGI: 5500 nM
NCI-H322M
  GI50: 1100 nM
  LC50 (concentration killing 50% of cells): 4700 nM
  TGI: 2200 nM
SK-MEL-5
  GI50: 100 nM
  TGI: 300 nM
  CC50: 500 nM
IGROV-1
  GI50: 1000 nM
  TGI: 2500 nM
  CC50: 6000 nM
SR
  GI50: 200 nM
  TGI: 1300 nM
  CC50: 3700 nM
NCI-H460
  GI50: 200 nM
  LC50 (concentration causing 50% cell kill): 5500 nM
  TGI: 800 nM
PC-3
  GI50: 1600 nM
  LC50 (concentration killing 50% of cells): 26600 nM
  TGI: 5900 nM
NCI-H226
  GI50: 1400 nM
  TGI: 3500 nM
  CC50: 8400 nM
[1]
  GI50: 1500 nM
  TGI: 4900 nM
  CC50: > 100000 nM
SW-620
  GI50: 700 nM
  LC50 (concentration killing 50% of cells): 4900 nM
  TGI: 2000 nM
HCT-15
  GI50: 500 nM
  TGI: 1800 nM
  CC50: 4900 nM
[2]
  GI50: 5100 nM
  TGI: > 100000 nM
  CC50: > 100000 nM
[3]
  Activity: Toxic
